From ChEMBL document CHEMBL1146639, “Synthesis and evaluation of nonpeptide substituted spirobenzazepines as potent vasopressin antagonists” (Bioorg Med Chem Lett, 2004) come the findings set out here.

≈ marks a conversion by molar mass, not a printed value.

Data set [1] addresses T1, Vasopressin V1a receptor (Homo sapiens, UniProt P37288). In words: Evaluated for intracellular calcium mobilization in HEK- 293 cells transfected to express human vasopressin V1a receptor (Compound 7o). Format: functional, cell-based, HEK293. The essentials:
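Antagonism measured as inhibition of intracellular calcium mobilization in HEK-293 cells transfected with human V1a receptor; IC50 reported.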

For data set [2], the target named is T1, Vasopressin V1a receptor. In words: Binding affinity measured by inhibition of 3[H] AVP binding to cloned human vasopressin V1a receptor. The essentials:
(§1)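 Radioligand binding: inhibition of [3H]AVP binding to cloned human V1a or V2 receptors; IC50 in nM.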

The target in data set [3] is T1, Vasopressin V1a receptor. Nature of the data set: Evaluated for intracellular calcium mobilization in HEK293 cells transfected to express human vasopressin V1a receptor. Format: functional, cell-based. The essentials:
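Functional V1a assay: intracellular calcium mobilization measured in HEK-293 cells transfected to express human V1a receptor; IC50 in nM.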
(In general: A change in cytosolic calcium serves as a functional read-out for many receptors and channels.)

For data set [4], the target named is T2, Vasopressin V2 receptor (Homo sapiens, UniProt P30518). In words: Binding affinity measured by inhibition of 3[H] AVP binding to cloned human vasopressin V2 receptor. The method in brief:
as §1

Data set [5] addresses T1, Vasopressin V1a receptor. Nature of the data set: Binding affinity measured by inhibition of 3[H] AVP binding to cloned human vasopressin V1a receptor (Compound 7o). The method in brief:
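Displacement of [3H]AVP from cloned human V1a receptor; IC50 from inhibition of radioligand binding.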

In data set [6] the target is T2, Vasopressin V2 receptor. Nature of the data set: Evaluated for accumulation of cAMP in transfected HEK293 cells expressing human vasopressin V2 receptor. Format: functional, cell-based. The essentials:
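Functional V2 assay: cAMP accumulation measured in transfected HEK-293 cells expressing human V2 receptor; IC50 in nM.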

Data set [7] can be described thus: Maximum plasma concentration was evaluated in rats at an intravenous dose of 3 mg/kg. Format: ADME, organism-based. More on the design: dose 3 mg/kg, route intravenous. Particulars: rat.
Data set [8] in a line: Half-life determined by human liver microsome stability assay at a concentration of 5 uM. Format: ADME. The following applies: liver microsomes. On the technique in general: Liver microsomes are vesicles of endoplasmic reticulum, rich in cytochrome P450 enzymes.
Data set [9] can be described thus: Solubility measured at pH 2. The following applies: buffer. Format: physicochemical.
The nature of data set [10]: Half-life was evaluated in rats at an oral dose of 30 mg/kg. Format: ADME, organism-based. Set-up: dose 30 mg/kg, route oral. The following applies: rat, in vivo. The method in brief:
(§2)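 Rats given a single oral dose of 30 mg/kg. Cmax, Tmax, terminal half-life and absolute oral bioavailability determined.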

The nature of data set [11]: Time to reach maximum plasma concentration was evaluated at an oral dose of 30 mg/kg. Format: ADME, organism-based. Set-up: dose 30 mg/kg, route oral. Particulars: rat. The method in brief:
as §2

Data set [12] deals with T3, Vasopressin V1a receptor (Rattus norvegicus, UniProt P30560). In words: Evaluated for binding affinity towards vasopressin V1a receptor in rat. The method in brief: (§3)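 Binding IC50 measured in cells transfected with rat V1a or rat V2 receptors.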
T3 sequence (P30560 whole entry): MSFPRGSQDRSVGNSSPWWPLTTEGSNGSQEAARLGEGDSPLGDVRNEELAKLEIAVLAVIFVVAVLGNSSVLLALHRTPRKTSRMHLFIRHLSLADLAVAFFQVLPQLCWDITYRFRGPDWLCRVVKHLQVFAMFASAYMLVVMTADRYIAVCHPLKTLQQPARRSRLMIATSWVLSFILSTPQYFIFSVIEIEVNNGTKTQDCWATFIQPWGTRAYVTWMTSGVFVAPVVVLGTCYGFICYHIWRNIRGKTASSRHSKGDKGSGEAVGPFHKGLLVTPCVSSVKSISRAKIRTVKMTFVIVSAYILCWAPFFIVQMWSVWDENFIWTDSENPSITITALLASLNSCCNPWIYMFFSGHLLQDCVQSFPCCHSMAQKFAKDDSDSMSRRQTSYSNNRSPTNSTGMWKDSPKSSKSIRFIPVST
Data set [13] can be described thus: Area under the curve was evaluated at an intravenous dose of 3 mg/kg. Format: ADME, organism-based. More on the design: dose 3 mg/kg, route intravenous. The following applies: rat, in vivo.
Data set [14] is described as follows: Solubility measured at pH 7.4. Format: physicochemical. The following applies: buffer.
A short description of data set [15]: Half-life was evaluated in rats at an intravenous dose of 3 mg/kg. Format: ADME, organism-based. More on the design: dose 3 mg/kg, route intravenous. Particulars: rat, in vivo.
A short description of data set [16]: Maximum plasma concentration was evaluated in rats at an oral dose of 30 mg/kg. Format: ADME, organism-based. Set-up: dose 30 mg/kg, route oral. Particulars: rat. The essentials:
as §2

Data set [17] in a line: Area under the curve was evaluated at an oral dose of 30 mg/kg. Format: ADME, organism-based. Set-up: dose 30 mg/kg, route oral. The following applies: rat, in vivo.
Data set [18] is described as follows: Partition coefficient (logP). Format: physicochemical. The following applies: octanol/water.
Data set [19] in a line: Bioavailability was evaluated in rats at an oral dose of 30 mg/kg. Format: ADME, organism-based. Particulars: rat, in vivo. The method in brief:
as §2

Data set [20] in a line: Apparent volume of distribution when 3 mg/Kg dose was administered intravenously. Format: ADME, organism-based. Particulars: rat, in vivo, iv, read-out: Volume distribution. The essentials:
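Rats given a single intravenous dose of 3 mg/kg. Apparent volume of distribution reported in […].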

For data set [21], the target named is T3, Vasopressin V1a receptor. Nature of the data set: Evaluated for binding affinity towards vasopressin receptor V1a in rat. The essentials: as §3
The target in data set [22] is Vasopressin V2 receptor (Rattus norvegicus, UniProt Q00788). In words: Evaluated for binding affinity towards vasopressin V2 receptor in rat. The essentials:
as §3

T2 sequence (P30518 whole entry): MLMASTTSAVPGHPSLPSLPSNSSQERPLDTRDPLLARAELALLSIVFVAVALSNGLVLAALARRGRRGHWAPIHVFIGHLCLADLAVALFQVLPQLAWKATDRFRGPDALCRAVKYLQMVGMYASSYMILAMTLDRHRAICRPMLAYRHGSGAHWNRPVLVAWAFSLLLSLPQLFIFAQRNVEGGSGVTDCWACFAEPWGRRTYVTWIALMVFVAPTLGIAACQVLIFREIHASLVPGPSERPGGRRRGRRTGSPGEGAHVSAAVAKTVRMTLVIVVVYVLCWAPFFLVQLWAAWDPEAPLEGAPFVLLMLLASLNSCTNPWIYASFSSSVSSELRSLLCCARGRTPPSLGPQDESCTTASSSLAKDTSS
T1 sequence (P37288 whole entry): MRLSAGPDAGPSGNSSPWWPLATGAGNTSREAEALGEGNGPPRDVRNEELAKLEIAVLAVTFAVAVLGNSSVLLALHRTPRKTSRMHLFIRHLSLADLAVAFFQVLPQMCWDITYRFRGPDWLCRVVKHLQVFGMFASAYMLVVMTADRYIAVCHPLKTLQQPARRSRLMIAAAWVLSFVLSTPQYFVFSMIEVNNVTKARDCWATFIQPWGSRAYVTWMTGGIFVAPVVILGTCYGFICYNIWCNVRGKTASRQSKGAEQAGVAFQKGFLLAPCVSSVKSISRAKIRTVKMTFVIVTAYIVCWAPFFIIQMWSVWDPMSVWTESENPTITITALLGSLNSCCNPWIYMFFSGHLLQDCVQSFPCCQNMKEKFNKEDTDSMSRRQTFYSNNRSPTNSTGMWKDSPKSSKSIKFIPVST
Sequence of Vasopressin V2 receptor (Rattus norvegicus, UniProt Q00788) (Q00788 whole entry): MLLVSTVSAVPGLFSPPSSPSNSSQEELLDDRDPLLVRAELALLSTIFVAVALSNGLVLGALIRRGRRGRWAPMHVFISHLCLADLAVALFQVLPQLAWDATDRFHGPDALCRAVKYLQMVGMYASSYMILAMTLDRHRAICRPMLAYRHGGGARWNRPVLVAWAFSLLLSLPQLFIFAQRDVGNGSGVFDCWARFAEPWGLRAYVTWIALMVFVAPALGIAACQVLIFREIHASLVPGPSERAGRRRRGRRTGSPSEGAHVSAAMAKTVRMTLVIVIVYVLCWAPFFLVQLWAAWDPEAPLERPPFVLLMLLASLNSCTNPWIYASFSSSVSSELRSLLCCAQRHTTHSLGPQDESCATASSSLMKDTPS

For orientation: IC50 means the concentration that gives 50% inhibition. Take `Cc1ccc(F)cc1C(=O)Nc1ccc(C(=O)N2CCC3(C=C(C(=O)NCCN4CCCCC4)CC3)Cc3ccccc32)cc1` (stereo not drawn): the IC50 worked out at 0.071 µM at Vasopressin V1a receptor [1]; 0.01 µM on Vasopressin V1a receptor [2]; 0.048 µM on Vasopressin V1a receptor [3]; 0.039 µM on Vasopressin V2 receptor [4]; 0.016 µM at Vasopressin V1a receptor [5]; 0.048 µM on Vasopressin V2 receptor [6].
In the case of `CN(C)CCNC(=O)C1=CC2(CC1)CCN(C(=O)c1ccc(NC(=O)c3ccccc3F)cc1)c1ccccc1C2` (stereo not drawn), the IC50 at Vasopressin V2 receptor [4] and at Vasopressin V2 receptor [6] was greater than 1 µM each time.
With `Cc1ccc(F)cc1C(=O)Nc1ccc(C(=O)N2CCC3(C=C(C(=O)NCCN4CCCC4)CC3)Cc3ccccc32)cc1` (stereo not drawn), the 50% inhibitory concentration (IC50) came out at 0.019 µM on Vasopressin V1a receptor [2], 0.029 µM at Vasopressin V1a receptor [3], 0.039 µM on Vasopressin V2 receptor [4] and 0.048 µM against Vasopressin V2 receptor [6].
Consider `O=C(NCCN1CCCC1)C1=CC2(CC1)CCN(C(=O)c1ccc(NC(=O)c3ccccc3F)cc1)c1ccccc1C2` (stereo not drawn), for which the IC50 at Vasopressin V1a receptor [2] was 0.008 µM; on Vasopressin V1a receptor [3], 0.155 µM; at Vasopressin V2 receptor [4], greater than 1 µM; at Vasopressin V2 receptor [6], greater than 1 µM.
As to `O=C(NCCO)C1=CC2(CC1)CCN(C(=O)c1ccc(NC(=O)c3ccccc3F)cc1)c1ccccc1C2` (stereo not drawn), the IC50 on Vasopressin V2 receptor [4] and against Vasopressin V2 receptor [6] was greater than 1 µM in each case.
The term Cmax denotes the peak of the concentration-time curve. By half-life is commonly meant the time in which the quantity being followed falls by half. Read a high half-life as slow loss. The term solubility denotes how much of the substance goes into solution per volume. A high value points to a readily soluble substance. For orientation: Tmax means the time from dosing to the highest level. Broadly, the AUC is concentration integrated over time. A high value points to more exposure. The term logP denotes a log measure of how a compound divides between an organic and an aqueous phase. Higher therefore signals higher lipophilicity. As a reminder, the bioavailability is dose-corrected exposure relative to a reference, in per cent. Low values mean little systemic uptake, high ones much systemic uptake. Turning to `CN(C)CCNC(=O)C1=C[C@]2(CC1)CCN(C(=O)c1ccc(NC(=O)c3ccccc3-c3ccccc3)cc1)c1ccccc1C2`, the Cmax amounted to 2.66 µM in data set [7] and 0.79 µM in data set [16]. For the same molecule, the half-life at 5 µM in data set [8] was found to be 1.08 h. The IC50 amounted to 0.002 µM at Vasopressin V1a receptor [2]; 0.045 µM on Vasopressin V1a receptor [3]; 0.033 µM on Vasopressin V1a receptor [12]; 0.008 µM at Vasopressin V2 receptor [4]; 0.036 µM at Vasopressin V2 receptor [6]. The figures for the solubility in data set [9] and in data set [14] were 0.16 mg/mL (≈ 261 µM) and 0.04 mg/mL (≈ 65.3 µM), respectively. Also, the half-life in data set [10] was 6.47 h; in [15], 1.68 h. In data set [11], the Tmax came out at 4 h. In addition, the AUC in data set [13] is 2.06 µM·h; in [17], 4.57 µM·h. Further, the logP in data set [18] worked out at 3.63. In [19], this molecule yielded a bioavailability of 22%. Besides, the Vd in data set [20] came out at 6.84 L/kg.
`O=C(NCCN1CCOCC1)C1=CC2(CC1)CCN(C(=O)c1ccc(NC(=O)c3ccccc3F)cc1)c1ccccc1C2` (stereo not drawn): the IC50 was 0.004 µM at Vasopressin V1a receptor [2] and greater than 1 µM at Vasopressin V2 receptor [4].
On to `CN(C)CCNC(=O)C1=CC2(CC1)CCN(C(=O)c1ccc(NC(=O)c3ccccc3-c3ccccc3)cc1)c1ccccc1C2` (stereo not drawn), for which the IC50 against Vasopressin V2 receptor [6] worked out at 0.1 µM.
On to `Cc1ccc(F)cc1C(=O)Nc1ccc(C(=O)N2CCC3(C=C(C(=O)NCCCN(C)C)CC3)Cc3ccccc32)cc1` (stereo not drawn), for which the IC50 is 0.004 µM at Vasopressin V1a receptor [3] and 0.031 µM on Vasopressin V2 receptor [6].
In the case of `COC(=O)CNC(=O)C1=CC2(CC1)CCN(C(=O)c1ccc(NC(=O)c3cc(F)ccc3C)cc1)c1ccccc1C2` (stereo not drawn), the IC50 at Vasopressin V1a receptor [2] worked out at 0.007 µM; on Vasopressin V1a receptor [3], 0.135 µM; at Vasopressin V2 receptor [4] it was 0.01 µM; against Vasopressin V2 receptor [6], 0.44 µM.
For `CN(C)CCCNC(=O)C1=CC2(CC1)CCN(C(=O)c1ccc(NC(=O)c3ccccc3-c3ccccc3)cc1)c1ccccc1C2` (stereo not drawn), the IC50 on Vasopressin V1a receptor [2] amounted to 0.005 µM; at Vasopressin V1a receptor [3] it was 0.029 µM; on Vasopressin V2 receptor [4], 0.016 µM; on Vasopressin V2 receptor [6] it was 0.02 µM.
As for `Cc1ccc(F)cc1C(=O)Nc1ccc(C(=O)N2CCC3(C=C(C(=O)NCCN(C)C)CC3)Cc3ccccc32)cc1` (stereo not drawn), the results for the IC50 on Vasopressin V1a receptor [3], at Vasopressin V2 receptor [4] and on Vasopressin V2 receptor [6] were 0.065 µM, 0.02 µM and 0.105 µM, respectively.
Regarding `O=C(O)CNC(=O)C1=CC2(CC1)CCN(C(=O)c1ccc(NC(=O)c3ccccc3-c3ccccc3)cc1)c1ccccc1C2` (stereo not drawn), the IC50 amounted to 0.024 µM at Vasopressin V1a receptor [2], 0.078 µM at Vasopressin V1a receptor [3], 0.018 µM on Vasopressin V2 receptor [4] and 0.35 µM against Vasopressin V2 receptor [6].
`O=C(NCCO)C1=CC2(CC1)CCN(C(=O)c1ccc(NC(=O)c3ccccc3-c3ccccc3)cc1)c1ccccc1C2` (stereo not drawn): at Vasopressin V2 receptor [6], the IC50 is 0.17 µM.
Turning to `O=C(NCCN1CCCCC1)C1=CC2(CC1)CCN(C(=O)c1ccc(NC(=O)c3ccccc3F)cc1)c1ccccc1C2` (stereo not drawn), the IC50 at Vasopressin V2 receptor [4] and against Vasopressin V2 receptor [6] was greater than 1 µM in each case.
`CN(C)CCNC(=O)C1=C[C@@]2(CC1)CCN(C(=O)c1ccc(NC(=O)c3ccccc3F)cc1)c1ccccc1C2` (single isomer, unassigned): the maximum concentration (Cmax) in data set [7] came to 1.8 µM; in data set [16], 1.1 µM. The molecule also came in with a half-life at 5 µM in [8] of 0.717 h. Besides, the IC50 on Vasopressin V1a receptor [2] came out at 0.004 µM; at Vasopressin V1a receptor [21], 0.433 µM; on Vasopressin V1a receptor [3], 0.078 µM; on Vasopressin V2 receptor [4], 0.341 µM; at Vasopressin V2 receptor [6], 0.646 µM; at Vasopressin V2 receptor [22], 0.444 µM. Also, the solubility in [9] came to 0.32 mg/mL (≈ 577 µM); in data set [14] it was 0.07 mg/mL (≈ 126 µM). In addition, the half-life is 4.15 h in data set [10] and 4.35 h in data set [15]. The time to peak (Tmax) in [11] turned out to be 4.67 h. Besides, the AUC in data set [13] was 1.68 µM·h; in data set [17], 7.04 µM·h. The molecule also had a logP in data set [18] of 2.45. In addition, the bioavailability in data set [19] amounted to 42%. Moreover, the Vd in data set [20] was found to be 6.67 L/kg.
